Screening data deposited in PubChem BioAssay by several laboratories.
procasp3 activ = procaspase-3 (human) activation; hit rate 0.11% among 330,000; recombinant procaspase-3 D3A, Ac-DEVD-pNA absorbance 405 nm; P42574; activation, % at 8.5 µM; AID 463141;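 active = activation above the mean of all tested compounds plus 3 SD, cut at about 21% in these data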;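 note: 0% = DMSO alone and 100% = DMSO wells spiked with extra 5 µM PC-3 D3A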
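Evaluation: percent activation relative to control range; Material: Procaspase-3 D3A mutant, all three cleavage aspartates alanine; Compound: single dose, 8.5 µM nominal compound, 0.8% DMSO; Replication: one well per compound; Signal: absorbance at 405 nm, 0 and 120 min; Schedule: 1 h preincubation plus 2 h reaction at 25 °C.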
CHT allo act = allosteric activators of human choline transporter CHT; hit rate 0.49% among 310,000; Q9GZV3; AID 488977; CHT-expressing cells, membrane potential dye, choline EC20; stronger effect = higher value; LV-AA mutant CHT in HEK293 cells; B-score at 10 µM;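 active = initial fluorescence not abnormally high and integrated response B-score, plate-corrected, over 3 SD above library mean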
Target sequence (Q9GZV3 whole entry, looked up): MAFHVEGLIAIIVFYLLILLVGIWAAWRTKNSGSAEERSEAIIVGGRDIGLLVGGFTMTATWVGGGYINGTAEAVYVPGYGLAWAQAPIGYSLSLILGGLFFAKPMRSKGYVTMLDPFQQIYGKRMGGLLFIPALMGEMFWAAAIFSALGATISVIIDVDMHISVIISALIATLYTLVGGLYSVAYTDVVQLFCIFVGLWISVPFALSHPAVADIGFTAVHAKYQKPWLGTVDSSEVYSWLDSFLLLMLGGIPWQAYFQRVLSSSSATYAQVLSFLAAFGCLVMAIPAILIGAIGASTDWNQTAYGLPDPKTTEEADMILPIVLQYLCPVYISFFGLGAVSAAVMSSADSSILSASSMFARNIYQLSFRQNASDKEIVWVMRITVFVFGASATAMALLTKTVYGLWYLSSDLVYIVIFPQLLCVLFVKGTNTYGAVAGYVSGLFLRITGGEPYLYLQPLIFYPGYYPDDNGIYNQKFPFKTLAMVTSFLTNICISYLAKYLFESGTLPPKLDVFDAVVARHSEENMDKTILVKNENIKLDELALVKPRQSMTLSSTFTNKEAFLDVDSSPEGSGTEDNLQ
CHT block = inhibits the human high affinity choline transporter; Q9GZV3; CHT-expressing cells, membrane potential dye, choline response; stronger effect = lower value; B-score at 10 µM; hit rate 0.86% among 310,000;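 active = B-score over 3 SD under the library average, and starting fluorescence ratio not unusually high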;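 note: choline stimulus applied at its EC90 after an EC20 pre-addition; B-score computed on integrated fluorescence ratio after choline addition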
procasp7 counter = counter-screen: procaspase-7 (human) activation. P55210. recombinant procaspase-7, Ac-DEVD-pNA absorbance 405 nm; D23A/D198A/D206A triple mutant, cannot self-cleave; scale: DMSO 0, 5 µM enzyme 100. activation, % at 8.5 µM. hit rate 0.093% among 330,000;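 active = percent activation above the screen-wide mean plus 3 SD, cut at about 25% in these data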
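Assay system – Uncleavable procaspase-7 mutant enzyme · Quantity – 2 µM procaspase-7 mutant as dispensed · Times – 1 h preincubation, 2 h reaction · Dosing – single nominal 8.5 µM compound dose, 0.8% DMSO final · Buffer or medium – Zinc-free 50 mM HEPES buffer, pH 7.4, with NaCl and Triton X-100 · Detection – Epi-absorbance of released pNA at 405 nm, two timepoints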
CHT act confirm = confirmation of human choline transporter (CHT) activators; shares compounds with CHT allo act; CHT-expressing cells, membrane potential dye fluorescence (FDSS); % of choline EC20–EC90 response window; HEK293 expressing CHT LV-AA mutant; choline added at its EC20; activation, % at 10 µM; hit rate 91% among 2,500;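 active = primary screen active, with duplicate mean activation above negative control mean plus 3 SD, cut at about 11% in these data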
HEK293 MP dye = activity in parental HEK293 cells lacking CHT | ratio readout change at 10 µM, hits read low | membrane potential dye fluorescence (FDSS); measured after EC20 choline addition | shares compounds with CHT allo act | AID 623908 | hit rate 62% among 2,500;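 active = duplicate-averaged ratio beyond 3 SD from buffer wells, up or down, though filed actives are nearly all decreases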
* hit, by the source's call; i = inactive; nt = not tested or not shown. A selection: hits, their analogues and other compounds. The true share with any hit is near 1.3%.

SMILES	procasp3 activ	CHT allo act	CHT block	procasp7 counter	CHT act confirm	HEK293 MP dye
COC(=O)C1=C(C)N(Cc2ccccc2)C(=NCc2ccccc2)N[C@H]1c1ccccc1	4	nt	nt	-2	nt	nt
CCN(CC)CCNc1cc(C)nc2c1C(=O)C(=O)C=C2N1CCCCC1	-1	7.3*	i	-7	65*	-66*
Cc1nc2ccc(NC(=O)c3ccc(=O)[nH]c3)cc2s1	-1	i	i	-3	33*	-39*
COc1ccc(CCN(Cc2cc3cc(C)c(C)cc3nc2Cl)C(=O)C2CC2)cc1	-2	9.2*	i	-6	-4	i
COc1ccc(C)cc1Nc1n[n+](-c2ccccc2)c(-c2ccc(NC(C)=O)cc2)s1	-2	i	i	-18	nt	nt
CSc1ccc(-c2sc(Nc3ccccc3)n[n+]2-c2ccccc2)cc1	-12	8.2*	i	-27	15*	i
Nc1nnc(-c2ccc(F)cc2)s1	2	i	i	3	nt	nt
COc1ccc(NC(=O)CS(=O)c2ccc(Br)cc2)cc1 (stereo not given)	2	i	i	8	nt	nt
CNC(=O)/C(C#N)=C/c1c(N2CCCCCC2)nc2ccccn2c1=O	-4	6.4*	i	-2	-2	-36*
Cc1nc2sc3c(c2c(=N)n1N)CC(C)(C)OC3	-2	8.4*	i	2	63*	-47*
CCN(CC)CCCNC(=O)c1cn(C)c2ccc(S(=O)(=O)N(C)C)cc2c1=O	2	6.4*	i	5	55*	-35*
Cc1sc2c3ccsc3ccc2[n+]1C	-28	10*	i	-35	66*	i
CCOC(=O)c1c(C)n(-c2ccccc2)c2ccc(OCCN(C)C)cc12	-12	i	i	-10	31*	i
CCN(CC(=O)Nc1ccccc1C(F)(F)F)C(=O)CCOc1ccc(C)cc1	10	i	i	2	7	i
COc1ccc(C(=O)C(CCC(CNC(C)(C)C)C(=O)c2ccc(OC)cc2)CNC(C)(C)C)cc1 (stereo not given)	2	6.6*	i	-6	28*	i
Cc1c(C)n(-c2ccccc2)c2ncnc(NCCN(C)C)c12	6	i	i	20	46*	-42*
CCCCN(C(=O)c1ccc(S(=O)(=O)N(CC)CC)cc1)c1c(N)n(CCC)c(=O)[nH]c1=O	2	i	i	-5	nt	nt
CC1CCCC(C)N1CCCNC(=O)CN1C(=O)COc2ccc(S(=O)(=O)N3CCOCC3)cc21 (stereo not given)	2	i	i	7	nt	nt
CCOC(=O)/C(C#N)=C/c1c(N2CCN(C)CC2)nc2c(C)cccn2c1=O	nt	i	i	nt	46*	-48*
Cc1cc(N2CCN(Cc3nc(-c4ccc(F)cc4)oc3C)CC2)cc(C)n1	6	6.8*	i	0	43*	-47*
CN1CCN(c2ccc([N+](=O)[O-])cc2C(=O)N2CCOCC2)CC1	10	i	i	-7	nt	nt
Fc1ccc(C(c2nnnn2Cc2ccco2)N2CCN(C3CCCCC3)CC2)cc1 (stereo not given)	-9	i	i	-6	31*	i
C[C@@H]1[C@H]2[C@@H]3CC[C@@H](C3)[C@H]2CN[C@H]1c1cn(Cc2ccccc2)c2ccccc12	-6	nt	nt	-8	nt	nt
O=S(=O)(O)c1cccc(N=Nc2c(O)ccc3ccccc23)c1	-9	i	i	-21	33*	-39*
O=C(Nc1ccc(Cl)cc1)c1cc(Br)ccc1OCC(=O)N1CCOCC1	-8	i	i	5	nt	nt
SMILES	procasp3 activ	CHT allo act	CHT block	procasp7 counter	CHT act confirm	HEK293 MP dye
COc1ccc(C2=Nn3c([n+](C)c4ccccc43)SC2)cc1	-13	11*	i	-15	57*	-48*
Nc1ncnc2c1ncn2[C@@H]1O[C@H](CN2CCCS2(=O)=O)[C@@H](O)[C@H]1O	5	nt	nt	-5	nt	nt
CC1(C)C[C@H](O)[C@]2(CO)[C@H](O)C[C@]3(C)C(=CCC4[C@@]5(C)CC[C@H](O)C(C)(C)C5CC[C@]43C)[C@@H]2C1 (stereo not given in full)	-3	nt	nt	1	nt	nt
COc1ccc(/C=C/C(=O)OCC(=O)NC2CCCC2)cc1OC	5	nt	nt	9	nt	nt
Cc1ccc2c(CN3CCN(CCO)CC3)cc(=O)oc2c1C	2	8.9*	i	-2	54*	-59*
COCCNC(=O)c1ccc2c3n(nc2c1)-c1ccc(Cl)cc1CO3	-3	i	i	1	nt	nt
COc1ccc(C(C(=O)NC2CCCCC2)N(Cc2ccco2)C(=O)c2ccccn2)c(OC)c1 (stereo not given)	6	i	i	8	nt	nt
COc1cc(NC(=O)c2c(-c3ccccc3Cl)noc2C)c2ncccc2c1	-8	7.8*	i	12	8	i
CC(C)c1ccccc1NC(=O)COC(=O)c1c2c(nc3ccccc13)CCN(Cc1ccccc1)C2	-1	i	i	8	nt	nt
COc1ccc(NC(=O)CSc2nnc(-c3ccco3)c(-c3ccco3)n2)cc1OC	-7	i	i	-18	nt	nt
Cc1[nH]n(-c2ccc([N+](=O)[O-])cc2)c(=O)c1C=NCCN1CCN(C(=O)C(C)C)CC1	2	i	i	1	nt	nt
Cc1cc[n+]2cc(-c3cccc([N+](=O)[O-])c3)c(-c3cccc([N+](=O)[O-])c3)cc2c1	6	7*	i	3	65*	-84*
Cc1nc(-c2ccc(C(=O)Nc3cc(S(N)(=O)=O)ccc3C)cc2)cs1	4	i	i	10	nt	nt
COc1ccc(C(c2nnnn2Cc2cccs2)N2CCN(c3ccccc3F)CC2)cc1 (stereo not given)	2	i	i	-11	31*	i
CCCn1cc(S(=O)(=O)c2ccccc2)c(=O)c2cc(CC)ccc21	-2	i	i	3	nt	nt
CNC(=O)C(=O)N/N=C/c1cccnc1	-11	i	i	8	nt	nt
CCOC(=O)C(C)Sc1nc2c(c(=O)[nH]c(=O)n2C)n1CCc1ccccc1 (stereo not given)	-5	i	i	-16	nt	nt
Cc1n(C)c2cc(Cl)ccc2[n+]1Cc1ccccc1	-1	9.3*	i	3	65*	-44*
O=C(O)/C=C/C(=O)Nc1ccc2c(c1)C(=O)c1ccccc1C2=O	-6	i	i	-5	28*	-27*
COc1c(O)c(=O)n2c3ccccc3c3ccnc1c32	3	i	i	-5	41*	i
COc1ccc(Nc2c(-c3ccc(C)cc3)nc3cnccn23)cc1	1	i	i	-9	49*	-28*
